Measurements from the EternaBench riboswitch data.

Test system: MS2 coat protein
Test: apparent Kd, MS2 coat protein; higher = weaker binding; RNA-MaP array; FMN 200 µM where present
In short: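 Stalled E. coli RNA polymerase transcribed the designs on Illumina sequencing-chip clusters. SNAP-549-labelled MS2 coat protein was titrated from 0.7 or 1.5 nM, doubling to 3 µM, without and then with constant ligand, in 100 mM Tris-HCl pH 7.5, 80 mM KCl, 4 mM MgCl2, BSA, DTT, yeast tRNA and Tween-20. Per-cluster binding curves were fitted to green signal normalised to red-channel RNA signal and control-cluster median Fmax. The apparent Kd is the median of the filtered fits.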

[1] = designed as: ON switch for flavin mononucleotide, no ligand
[2] = ligand present: flavin mononucleotide, designed as: ON switch for flavin mononucleotide
[3] = designed as: OFF switch for flavin mononucleotide, no ligand
[4] = ligand present: flavin mononucleotide, designed as: OFF switch for flavin mononucleotide

Sequence	apparent Kd [1]	apparent Kd [2]	apparent Kd [3]	apparent Kd [4]
GCCAUCGCAUGAGGAUAUGCUCCCGUUUCGGGAGCAGAAGGCAUGUCGUAAGACAUGAGGAUCACCCAUGUAGUUAAGAUGGCA	0.855 µM	0.0596 µM		
UUAUAUAAUGUGAGGAUAUGCUGGUCCUUGGAUCAGCAGAAGGCACAUGAGGAUCACCCAUGUAGUAAAUUUUA			0.019 µM	0.0244 µM
AUAUAAAAUAUAGGAUAUGGAAACAUGAGGAUCACCCAUGUAUGAUAAGAUAAAUUAUGAUAUAGCCAGAAGGAUACAAUAUAA	0.0313 µM	0.0383 µM		
GAAUGGGUAGAGGAUAUCGCCAUUUCAUCGAGGUGAGAAGGUUACACAUGAGGAUCACCCAUGUCGCCAUUAGC			0.0665 µM	0.0567 µM
UUACCUCAUGAGAAGGACAUGAGGAUCACCCAUGUAGGAUAUCGUGGAAGACAGGUAUUGAAUCUUCGGAUUCAAUACCUGUCU	0.331 µM	0.0171 µM		
GAGUGUGAAUAAGGAUAUAUGAGAGAGUGAGUAAUAGAAGGUAUACAAACAUGAGACAUGAGGAUCACCCAUGUAUCACCCAUG	0.0208 µM	0.0161 µM		
AUCAUGUUAGGAUAUACAAGAAAAGAAAAGAAAGAAAAGAAGUAGAAGGAACAUGAGGAUCACCCAUGUAAGAA			0.0273 µM	0.0454 µM
UUGGGACAUGAGGAUCACCCAUGUAAGGAUAUUGGCGCGCCGGCUCUGUCUGUUCCGCCGAGAAGGUACACGUU			0.104 µM	0.173 µM
AAACACGGACAUGAGGAUCACCCAUGUGGCGAAAGCCUUGGGAGAAGGCAGUAUGCAAAGCAUUCUGAGGAUAUCCAUACCGUG	0.0184 µM	0.00663 µM		
UUCCUCGUUGUGAGGAUAUCGUCCUAUUUUUGUUACGAGAAGGCACAUGAGGAUCACCCAUGUUACUUGAUGUU			0.0199 µM	0.071 µM
CAACUGCAUGUGAGGAUAUGCACCGGCCAAGCCGGGCAGAAGGCACAUGAGGAUCACCCAUGUCAUCCUAUUGC			0.0126 µM	0.0278 µM
CGAUAAAGCUGAGGAUAUGAGAAUAGAAAGAAAUCAGAAGGCAGACAUGAGGAUCACCCAUGUGAGUUCUCGAGAUUAGAUAUU			0.0252 µM	0.0606 µM
UGCAGACGAGGAUAUAGAUUUAAGUACAUGAGGAUCACCCAUGUGCAUAUGUAUUUAGAUUUAGAAGGCGUCUGCU			0.415 µM	0.383 µM
UGGUAACAUGAGGAUCACCCAUGUCAGGAUAUCAGUAAGAAUAGAUUAGAUUAGAAUAUGAGAAGGGACUAUAU			0.0373 µM	0.0316 µM
AAGGUCAUCUGAGGAUAUCGACCUCAAAGGCUACGAGAAGGCAGACUGACAUGAGGAUCACCCAUGUACCGGGAAGAUGCCUCC			0.0158 µM	0.173 µM
AAUAACAGAGGAUAUACUAUUUUAUGUAUUUAUUAUUUUGAACAUGAGGAUCACCCAUGUAGAAGGCUGAGUAA			0.0275 µM	0.0231 µM
UGGUACAUGAGGAUCACCCAUGUAAGAGCCCUCAUGCGAUGUAGAAGGUUAAUGCGAGUAGUGCUAAAGGAUAUACAUGAGUUU			0.212 µM	0.173 µM
UCAUUAUAAAUCCAUCAUAACUACAUGAGGAUCACCCAUGUGCAGGAUAUCGAUGGUUUAACUAUCGAGAAGGGCAAUUACAGA			0.0319 µM	0.0721 µM
GAUACACAUGAGGAUCACCCAUGUGAGGAUAUGAUACUAUGUACUUCGGUACAUAGUAUCAGAAGGCACAUUGA			0.0476 µM	0.0768 µM
UAUUCAUUCAGAGGAUAUUGUUUAUCUCUAUUUCAAGAAGGCUGAUUUUACUACUUACUUAUGAAACAUGAGGAUCACCCAUGU	0.0256 µM	0.0175 µM		
AAAGAGGCGGAUCGCAACUACCAGCAGGAUAUGGGUGUUUUUACAUGAGGAUCACCCAUGUACAUCUAGAAGGGUUGGGUGUCC	0.576 µM	0.0766 µM		
AUCAGCUCGUCAGGAUAUACGUCACUGCGUCAGCAGUGUGAUAAGAUCACAUGAGGAUCACCCAUGUAGAAGGGACGAGCUGAU			0.00848 µM	0.0723 µM
AAAAUCAAUAGAGGAUAUUCAUACACUACAUACGGAGAAGGCUAACAAUCAUGAGGACAUGAGGAUCACCCAUGUUGUGACCAU	0.0259 µM	0.0171 µM		
UUAUUUAUGCAAGGAUAUCAUUAAUUUUUACGUCCUACAUGAGGAUCACCCAUGUUUAGUUUAUUUGAGAAGGUGCAUUGUCUG	0.0384 µM	0.0276 µM		
UUGCUCGUGUGAGGAUAUGCCGCCGUUUCGGCUGCAGAAGGUACUCUGUUACAUGAGGAUCACCCAUGUCUCUGUUGUUUCGUG	0.039 µM	0.0475 µM		
AGAAAGGCAGGAUAUACAUGAGGAUCACCCAUGUUAAGAAAGACGGAAACGUCAAGAAGUAGAAGGGCCAAGAA			0.0234 µM	0.0211 µM
GGUCAUCAAGUCAGGAUAUCGUCUGGUCGAUCAGGCGAGAAGGGACAUGAGGAUCACCCAUGUCGACUCAUCAG			0.0287 µM	0.127 µM
GUUACAUGAGGAUCACCCAUGUAUGUGUGGGAGUAAGUGUCUUAGGAUAUCUAUUAUUGAAAUUAAGAGAAGGAAGAUUGUUGU	0.113 µM	0.104 µM		

Sequence	apparent Kd [1]	apparent Kd [2]	apparent Kd [3]	apparent Kd [4]
GUCAGCUCGUGAGGAUAUACAACACUGCUUCGGCAGUGUAAUUUCCUCACAUGAGGAUCACCCAUGUAGAAGGCACGAGCUGAU			0.0127 µM	0.242 µM
GAAUGUCGGGUAGGAUAUGACGUGCCACGGAGGUCAGAAGGGCCACGACAUGAGGAUCACCCAUGUACUAUGUUCCUUUUUCGA			0.0136 µM	0.0318 µM
UACUACGCAGGAUAUACAUGAGGAUCACCCAUGUGUCUGCGAUAGGCACGUGAAAUCCGUAGAAGGGUGUAGAU			0.042 µM	0.109 µM
CGAUAACAUAGUUAUCCGUAACGGACAUGAGGAUCACCCAUGUAGGAUAUGUUACUCAACGGGUAACAGAAGGACAUGAGUCUU			0.0144 µM	0.0417 µM
UGUAUGUAGGAGAAGGAGGACUUCAUGAGGAUCACCCAUGUGUUAGGACUUAGGAUAUUUGACGACAUGAGGAUCACCCAUGUG	0.0583 µM	0.0496 µM		
GCUGCAUAGUCAGGAUAUGCAAAGUAAUGUAUGGAAACAUACAUUACAACAUGAGGAUCACCCAUGUAGAAGGGACUGUGCAGU			0.0139 µM	0.0123 µM
AUCAGCUUGACAGGAUAUGCAUGUCAGCGAAAGCUGACAAUCUUAAUAACAUGAGGAUCACCCAUGUAGAAGGGUCGAGCUGAU			0.0171 µM	0.0203 µM
GAGAUGUGAGGAUAUCUAGACCAUGGAAAAGCCACGGUCCGAGAGAAGGCACAUGAGGAUCACCCAUGUGAUGA			0.0459 µM	0.171 µM
ACAUGAGGAUCACCCAUGUUGAAUGAGGAUAUUUGACUGCGCAUGAGGUUCUCCCAUGUUCAACCGGAGAAGGUAUUAAUAAUU	0.267 µM	0.16 µM		
UGGAUGUGGGUUCCACAUGAGGAUCACCCAUGUACCGAUGAGAGAAGGCGCGCUGGUUCCCAGGGCGAGGAUAUCUACAUUCAA			0.00563 µM	0.0142 µM
GGUAGACAAAGUCUACCAUUACGAACAUGAGGAUCACCCAUGUAGGAUAUGCUACUCAAAGAGUAGCAGAAGGACAUGUGUCUU			0.0298 µM	0.143 µM
UAUAUAUAGUAAGGAUAUGUAUAUAUAUUAUAAACAGAAGGUACUGACAUGAGGAUCACCCAUGUUUUAGUGUGGGCAUGUAGA			0.0751 µM	0.0961 µM
GCACGACAUGUAGGAUAUCGAGCGCCGGGCGCUCGAGAAGGACAUGAGGAUCACCCAUGUAUUCUGAGUGACCGAGGUCGUUGC			0.0479 µM	0.431 µM
UUAAAUCAUGUAGGAUAUGCAUGGCGAAGCUACGCAGAAGGACAUGAGGAUCACCCAUGUUCUAGCUACCGAGUACGGUGGCAA			0.0206 µM	0.0863 µM
UUUCAGUCAGGAUAUCGUUAAUUUAAUUGUUUGUAUUAGUUCGAGAAGGGACAUGAGGAUCACCCAUGUACUCU			0.0196 µM	0.02 µM
UGGUACUACGGAGGAUAUCAUGUAAAUACAUGAGGAUCACCCAUGUCGUACGAGAGUACGGAGAUUGAGAAGGCCGUAGUACCU	0.0256 µM	0.0156 µM		
ACUAAGGAGGUAGGAUAUUGUGUGGUGGCCGGGCUCCCACGGCGAGCGGCACAAGAAGGAUCCCUACAUGAGGAUCACCCAUGU	0.024 µM	0.0164 µM		
AGUGACGGUACAGGAUAUGCUGGACUUUGUCCAGCAGAAGGGUAUUAACAUGAGGAUCACCCAUGUUCCGUCACCAAAUUUAAU	0.041 µM	0.0074 µM		
AUGGAUGUCACAGGAUAUGCUAUGGAUACCAUAGCAGAAGGGUGAUCCAUCCUAUGUAAAUACAUGAGGAUCACCCAUGUAUCC	0.112 µM	0.0736 µM		
UAACCUCGCGUCAGGAUAUGUGAGGACUGUGACGCACAGAAGGGACAUGAGGAUCACCCAUGUGAAAGAAAUAA			0.0268 µM	0.0825 µM
AGUACUACAGGAUAUACAUGAAUGAUAAUCAUUACCCUUAUACAUGAGGAUCACCCAUGUAGAAGGGUAGUACA			0.0164 µM	0.02 µM
UGGUACCAGGGAGGAUAUGGGAAGAUACAUGAGGAUCACCCAUGUUUAAGAAUGCCGAGAGGCAACUAGAAGGCCCUAGUACCU	0.338 µM	0.019 µM		
AAACCACAUGAGGAUCACCCAUGUAAAAAUAUGGGAGGAUAUCGGAAUAAAAUAAAGAAACGAGAAGGCCUAAAAA	0.153 µM	0.0359 µM		
UGUGCUGAAGGAUAUGCGUAAGCUCGGUGACGAGCAGAUCUACAUGAGGAUCACCCAUGUAGAAGGUCAGUACU			0.016 µM	0.0184 µM
UAUAGCCCUAGUUCGAGUGUCUAGGAGGAUAUACAGAGGCAGCCAAAGACAUGAGGAUCACCCAUGUAGAAGGCCUAGACGGUA				0.0823 µM
UCCUCUUUGAAGAAGGCGUGGUUAUGCAAGCCGCGAGGAUAUUCACAUGAGGAUCACCCAUGUGGAUUUCAGUCCGCUCAAAAC			0.0119 µM	0.0618 µM
CUAGCGGAUGUAGGAUAUCGGACUGUUUCAGUCUGAGAAGGACAUGAGGAUCACCCAUGUAUUGCUGCGUGAGUAGCACGCUAG			0.0191 µM	0.0302 µM
